The values that follow come from ChEMBL document CHEMBL1127468, “A marked change of receptor affinity of the 2-methyl-5-(3-hydroxyphenyl)morphans upon attachment of an (E)-8-benzylidene moiety: synthesis and evaluation of a new class of sigma receptor ligands” (J Med Chem, 1994).

The target of experiment [1] is Mu-type opioid receptor (Rattus norvegicus, UniProt P33535). The experiment is described as follows: Inhibition of radioligand [3H]DAMGO binding to rat brain mu receptor. The method, boiled down:
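Rat brain membranes labelled with [3H]DAMGO (1-3 nM), incubated 4 h at 25 °C in 50 mM Tris-HCl pH 7.4 with protease inhibitor cocktail. Nonspecific binding defined by 20 μM levallorphan. Displacement by 8-10 test drug concentrations, done twice; drug dilutions in 10 mM Tris-HCl pH 7.4 containing 1 mg/mL BSA.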

Experiment [2] concerns the target Muscarinic acetylcholine receptor. The experiment is described as follows: Inhibition of radioligand [3H]NMS binding to muscarinic receptor of rat brain.
The target of experiment [3] is Kappa-type opioid receptor (Cavia porcellus, UniProt P41144). The experiment is described as follows: Inhibition of radioligand [3H]U-69593 binding to kappa 1 receptor of guinea pig brain. Put shortly:
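Guinea pig brain membranes pretreated with irreversible ligands BIT and FIT to deplete mu and delta sites. Nonspecific binding with 1 μM U69,593. 8-10 drug concentrations, run twice.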

Experiment [4] deals with Delta-type opioid receptor (Rattus norvegicus, UniProt P33533). The experiment can be described thus: Inhibition of radioligand [3H]DADLE binding to rat brain delta receptor. Put shortly:
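Rat brain membranes; [3H]DADLE 1.7-2.5 nM, 3-4 h at 25 °C in 10 mM Tris-HCl pH 7.4 with 100 mM choline chloride, 3 mM MnCl2, 100 nM DAMGO to block mu sites, and protease inhibitor cocktail. Nonspecific binding with 20 μM levallorphan. 8-10 test drug concentrations, run twice; dilutions in Tris buffer with 1 mg/mL BSA.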

Experiment [5] concerns the target Glutamate NMDA receptor. The experiment can be described thus: Inhibition of radioligand [3H]TCP binding to PCP site in rat brain. Type of experiment: tissue-based.
Experiment [6] relates to Glutamate NMDA receptor. The experiment is described as follows: Inhibition of radioligand [3H]TCP binding to PCP site in rat brain; No inhibition. Type of experiment: tissue-based.
Experiment [7] in a line: Ratio of Ki values tested against sigma receptor and Mu receptor.
In experiment [8] the target is Glutamate NMDA receptor. The experiment can be described thus: Inhibition of radioligand [3H]TCP binding to rat brain PCP site.

Some results are limits rather than exact numbers.

Chain of Delta-type opioid receptor (P33533 whole entry): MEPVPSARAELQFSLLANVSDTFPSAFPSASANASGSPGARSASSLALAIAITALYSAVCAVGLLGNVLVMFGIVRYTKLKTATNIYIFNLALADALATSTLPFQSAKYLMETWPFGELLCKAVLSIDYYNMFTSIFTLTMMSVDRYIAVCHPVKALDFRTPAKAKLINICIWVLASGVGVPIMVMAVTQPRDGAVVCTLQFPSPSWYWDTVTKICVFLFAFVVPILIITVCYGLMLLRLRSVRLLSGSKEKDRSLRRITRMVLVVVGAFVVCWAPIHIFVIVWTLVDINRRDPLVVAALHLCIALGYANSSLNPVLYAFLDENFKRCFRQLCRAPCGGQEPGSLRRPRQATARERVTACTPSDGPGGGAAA
Chain of Mu-type opioid receptor (P33535 whole entry): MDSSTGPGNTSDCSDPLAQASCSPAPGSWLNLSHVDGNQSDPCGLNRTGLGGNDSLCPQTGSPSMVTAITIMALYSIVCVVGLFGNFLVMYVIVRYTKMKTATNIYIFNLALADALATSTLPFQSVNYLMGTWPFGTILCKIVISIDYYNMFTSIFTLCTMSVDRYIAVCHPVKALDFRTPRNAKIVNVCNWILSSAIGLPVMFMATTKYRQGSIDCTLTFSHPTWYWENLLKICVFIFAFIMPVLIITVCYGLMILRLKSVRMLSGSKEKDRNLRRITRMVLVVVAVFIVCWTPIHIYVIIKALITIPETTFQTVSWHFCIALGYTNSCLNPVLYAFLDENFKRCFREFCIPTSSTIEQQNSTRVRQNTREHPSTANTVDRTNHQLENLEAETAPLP
Chain of Kappa-type opioid receptor (P41144 whole entry): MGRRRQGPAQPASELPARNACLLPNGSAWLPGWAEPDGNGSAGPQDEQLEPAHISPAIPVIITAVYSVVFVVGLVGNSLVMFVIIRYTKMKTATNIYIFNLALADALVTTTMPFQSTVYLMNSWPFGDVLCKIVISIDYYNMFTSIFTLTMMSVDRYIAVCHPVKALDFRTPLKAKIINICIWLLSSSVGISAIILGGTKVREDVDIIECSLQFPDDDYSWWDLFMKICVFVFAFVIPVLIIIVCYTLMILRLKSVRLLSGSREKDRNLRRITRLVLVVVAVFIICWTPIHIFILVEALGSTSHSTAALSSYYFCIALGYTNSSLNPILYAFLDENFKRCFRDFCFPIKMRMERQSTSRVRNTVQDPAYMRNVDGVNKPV

For the molecule `CN1CCC2(c3cccc(O)c3)CC(=O)CC1C2` (stereo in doubt; 4), the Ki (commonly a dissociation constant, usually derived from enzyme kinetics or from competition with a known ligand) in experiment [1] was 5.5 nM; in experiment [2], 46400 nM; in experiment [3], 1010 nM; in experiment [4], 320 nM.
On to `CN1CC[C@]2(c3cccc(O)c3)CC(=O)/C(=C/c3ccccc3)[C@H]1C2`, for which the Ki in experiment [1] was 37.6 nM; in experiment [2] it was 26000 nM; in experiment [3] it was 1090 nM; in experiment [4] it was 735 nM; in experiment [5], ~100000 nM.
In the case of `C[N+]1(C)CCC2(c3cccc(O)c3)CC(=O)/C(=C/c3ccccc3)C1C2.[I-]` (stereo not drawn), the inhibition constant (Ki) is > 700 nM in experiment [1]; 14700 nM in experiment [2]; > 5000 nM in experiment [3]; > 1000 nM in experiment [4]; “Not Active” in experiment [6]. Further, in experiment [7], the Ratio was < 7.7.
For `CN1CC[C@@]2(c3cccc(O)c3)CC(=O)/C(=C/c3ccc(Cl)c(Cl)c3)[C@H]1C2`, the Ki in experiment [1] was 4.5 nM; in experiment [2], 18600 nM; in experiment [3], > 500 nM; in experiment [4], 271 nM; in experiment [5], > 100000 nM.
With `COc1cccc(C23CCN(C)C(C2)/C(=C\c2ccccc2)C(=O)C3)c1` (stereo not drawn), the Ki in experiment [2] was 11600 nM; in experiment [5], > 50000 nM.
Regarding `CN1CC[C@@]2(c3cccc(O)c3)CC(=O)/C(=C/c3ccccc3)[C@@H]1C2`, the Ki in experiment [1] is 392 nM; in experiment [2], 7400 nM; in experiment [3] it was 889 nM; in experiment [4] it was 1990 nM; in experiment [5] it was > 100000 nM.
On the same counts, the results for `CN1CCC2(c3cccc(O)c3)CC(=O)/C(=C/c3ccccc3)C1C2` (stereo not drawn) are 33.9 nM, 14400 nM, 576 nM, > 500 nM and > 100000 nM.
For the molecule `CN1CCC2(c3cccc(O)c3)CC(=O)/C(=C/c3ccc(Cl)c(Cl)c3)C1C2` (stereo not drawn), the inhibition constant (Ki) in experiment [1] was 6.1 nM; in experiment [3], > 500 nM; in experiment [4], 240 nM; in experiment [5] it was > 100000 nM.
Regarding `COc1cccc(C23CCN(C)C(CC(=O)C2)C3)c1` (stereo not drawn), the Ki is 23300 nM in experiment [2] and > 100000 nM in experiment [8].
`CN1CC[C@@]2(c3cccc(O)c3)CC(=O)/C(=C/c3ccc(Cl)c(Cl)c3)[C@@H]1C2`: the Ki was 45.1 nM in experiment [1]; 50300 nM in experiment [2]; > 500 nM in experiment [3]; > 500 nM in experiment [4]; > 100000 nM in experiment [5].
As for `CN1CCC2(c3cccc(O)c3)CC(=O)CC1C2` (stereo in doubt), the Ki in experiment [1] is 8.7 nM; in experiment [2], 25300 nM; in experiment [3], 491 nM; in experiment [4], 121 nM; in experiment [8], > 100000 nM.
